In assay [1] the target is T1, Melatonin receptor type 1A (Homo sapiens, UniProt P48039). Description: Intrinsic agonist activity at human MT1 receptor expressed in […] NIH/3T3 cell membranes assessed as induction of G protein activation incubated for 30 mins by [35S]GTPgammaS binding assay relative to melatonin. It counts as functional. The gist of the method:
(§1)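 NIH3T3 membranes bearing cloned human MT1 or MT2 (15–25 μg protein) incubated 30 min at 30 °C with [35S]GTPγS 0.3–0.5 nM, GDP 50 μM, NaCl 100 mM, MgCl2 3 mM. […] Maximal stimulation above basal was divided by that of 100 nM MLT in the same experiment. Run in triplicate.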
In general terms: GTPγS resists hydrolysis and so accumulates on activated G proteins.

Assay [2] deals with T2, Melatonin receptor type 1B (Homo sapiens) (UniProt P49286).
T2 sequence (whole entry): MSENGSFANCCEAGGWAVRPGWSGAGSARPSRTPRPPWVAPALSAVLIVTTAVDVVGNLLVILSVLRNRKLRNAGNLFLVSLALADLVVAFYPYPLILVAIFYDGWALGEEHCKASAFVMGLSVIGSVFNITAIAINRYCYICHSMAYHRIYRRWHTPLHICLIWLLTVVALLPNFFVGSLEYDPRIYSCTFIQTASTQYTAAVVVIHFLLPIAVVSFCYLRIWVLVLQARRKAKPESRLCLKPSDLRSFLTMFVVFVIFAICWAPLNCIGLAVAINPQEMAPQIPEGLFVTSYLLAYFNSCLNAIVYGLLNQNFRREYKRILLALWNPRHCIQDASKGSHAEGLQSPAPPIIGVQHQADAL
Put plainly: Intrinsic agonist activity at human MT2 receptor expressed in […] NIH/3T3 cell membranes assessed as induction of G protein activation incubated for 30 mins by [35S]GTPgammaS binding assay relative to melatonin. It counts as functional. In outline:
as §1

Assay [3] concerns the target T3, Fatty-acid amide hydrolase 1 (Rattus norvegicus, UniProt P97612).
T3 sequence (P97612 whole entry): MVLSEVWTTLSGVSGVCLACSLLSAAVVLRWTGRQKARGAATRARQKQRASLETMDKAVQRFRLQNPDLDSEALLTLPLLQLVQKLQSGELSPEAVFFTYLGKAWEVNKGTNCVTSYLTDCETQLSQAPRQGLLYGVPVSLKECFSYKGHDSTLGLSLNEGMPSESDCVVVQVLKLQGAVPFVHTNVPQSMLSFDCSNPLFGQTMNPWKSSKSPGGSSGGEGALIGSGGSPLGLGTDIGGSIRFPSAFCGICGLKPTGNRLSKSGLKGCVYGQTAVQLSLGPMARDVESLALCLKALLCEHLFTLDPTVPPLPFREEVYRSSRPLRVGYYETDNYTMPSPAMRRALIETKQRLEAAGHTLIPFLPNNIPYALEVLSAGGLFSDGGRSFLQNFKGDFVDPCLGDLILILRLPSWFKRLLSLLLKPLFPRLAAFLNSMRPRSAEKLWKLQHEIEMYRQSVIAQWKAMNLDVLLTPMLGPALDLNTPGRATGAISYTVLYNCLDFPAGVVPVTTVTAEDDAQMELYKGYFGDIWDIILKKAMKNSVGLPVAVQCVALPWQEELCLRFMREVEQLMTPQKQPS
Put plainly: Inhibition of FAAH1 in Wistar rat brain homogenates using [3H]anandamide as substrate incubated for 30 mins by liquid scintillation counting method. In outline:
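Wistar rat brain homogenised in ice-cold Tris 50 mM pH 7.5 with 0.32 M sucrose, spun 1,000 × g 10 min at 4 °C; supernatant used. Homogenate (50 μg protein) incubated 30 min at 37 °C in Tris 50 mM pH 7.5, 0.05% fatty-acid-free BSA, 10 μM anandamide plus [3H]anandamide (20,000 cpm), varying compound concentrations, final DMSO 1%. Stopped with CHCl3/MeOH 1:1; aqueous [3H]ethanolamine counted. IC50 from at least two determinations.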

Assay [4] concerns the target T4, Melatonin receptor type 1B (Homo sapiens, UniProt P49286).
T4 sequence (P49286 whole entry): T2 sequence (whole entry)
Description: biochemical.

Assay [5] relates to Oryctolagus cuniculus. Put plainly: Reduction in hypertonic saline solution-induced elevated intraocular pressure in New Zealand White rabbit at 1 mM dosed topically before hypertonic saline solution injection measured after 120 mins. Format: functional, organism-based. The gist of the method:
(§2)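 Male SPF New Zealand albino rabbits, 2–2.5 kg, four per compound. 0.05 mL of 1 mM solution in 0.9% NaCl, 0.1% DMSO, 0.1% EtOH was dropped into one eye, vehicle into the other, before intravitreal 0.1 mL 5% hypertonic saline. IOP was read by tonometry after oxybuprocaine 0.2% once the rise had stabilised at 30–40 mm Hg, then after treatment. Analysis by 2-way ANOVA with Bonferroni.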

The target in assay [6] is T1, Melatonin receptor type 1A. Description: biochemical.
The subject of assay [7] is Oryctolagus cuniculus. Description: Reduction in hypertonic saline solution-induced elevated intraocular pressure in New Zealand White rabbit at 1 mM dosed topically before hypertonic saline solution injection measured after 60 mins. Format: functional, organism-based. The gist of the method:
as §2

The test system of assay [8] is Oryctolagus cuniculus. Put plainly: Reduction in hypertonic saline solution-induced elevated intraocular pressure in New Zealand White rabbit at 1 mM dosed topically before hypertonic saline solution injection measured after 240 mins. It counts as functional, organism-based. In outline:
as §2

The source made the active and inactive calls. The rule behind the calls is not given here.

T1 sequence (P48039 whole entry): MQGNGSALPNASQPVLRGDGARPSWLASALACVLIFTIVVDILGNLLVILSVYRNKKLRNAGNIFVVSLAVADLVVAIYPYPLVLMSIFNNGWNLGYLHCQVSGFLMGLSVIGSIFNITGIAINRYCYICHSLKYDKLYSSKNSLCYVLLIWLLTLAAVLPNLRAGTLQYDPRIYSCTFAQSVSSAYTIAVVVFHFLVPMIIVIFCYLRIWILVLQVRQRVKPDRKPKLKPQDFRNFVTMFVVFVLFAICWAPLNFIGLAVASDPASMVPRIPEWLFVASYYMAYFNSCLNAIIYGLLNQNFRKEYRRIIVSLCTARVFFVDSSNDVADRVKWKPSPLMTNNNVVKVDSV

As a reminder, the IC50 is the concentration at which inhibition is half-maximal. A lower IC50 goes with inhibition by little substance. As a reminder, the Ki is the equilibrium dissociation constant of an inhibitor or competing ligand from its target. Low readings indicate higher affinity, high ones lower affinity. For `CC(=O)NCCN(C)c1cccc(OCCCCCCCCNC(=O)Oc2cccc(-c3ccccc3)c2)c1`, the figures for the Intrinsic activity in assay [1] and in assay [2] were 0.85 and 0.96, respectively. In assay [3], this compound yielded an IC50 of 0.63 nM. The results for the Ki in assay [4] and in assay [6] were 32.4 nM and 31.6 nM, respectively. In addition, the result with Oryctolagus cuniculus [5] was Active. The result with Oryctolagus cuniculus [7] was inactive.
Take `CC(=O)NCCc1c[nH]c2ccc(OCCCCCCCCNC(=O)Oc3cccc(-c4ccccc4)c3)cc12`: the result in the assay on Oryctolagus cuniculus [8] and with Oryctolagus cuniculus [5] was inactive. For the same compound, the Intrinsic activity worked out at 0.73 in assay [1] and 0.53 in assay [2]. The same compound displayed an IC50 in assay [3] of 4 nM. The values for the Ki in assay [4] and in assay [6] were 6.31 nM and 4.9 nM, respectively. For the same compound, the outcome in the assay on Oryctolagus cuniculus [7] was Active.
Regarding `CC(=O)NCCc1c(Br)[nH]c2ccc(OCCCCCCNC(=O)Oc3cccc(-c4ccccc4)c3)cc12`, the outcome in the assay on Oryctolagus cuniculus [8] and in the assay with Oryctolagus cuniculus [5] was Active. For the same compound, the Intrinsic activity in assay [1] was found to be 0.73; in assay [2], 0.97. This compound also displayed an IC50 in assay [3] of 0.85 nM. For the same compound, the Ki in assay [4] is 1.7 nM; in assay [6], 0.776 nM.
Take `CC(=O)NCCN(C)c1cccc(OCCCCCCNC(=O)Oc2cccc(-c3cccc(C(N)=O)c3)c2)c1`: the results for the Intrinsic activity in assay [1] and in assay [2] were 0.79 and 1.01, respectively. In addition, the IC50 in assay [3] stood at 0.43 nM. Besides, the Ki was 15.5 nM in assay [4] and 38.9 nM in assay [6]. For the same compound, the result with Oryctolagus cuniculus [5] was Active. The result in the assay on Oryctolagus cuniculus [7] was inactive.
In the case of `CC(=O)NCCN(C)c1cccc(OCCCCN)c1`, the Intrinsic activity in assay [1] came out at 0.32; in assay [2], 0.35. The Ki in assay [4] was 12900 nM; in assay [6], 3090 nM.
Turning to `CC(=O)NCCN(C)c1cccc(OCCCCCCN)c1`, the Intrinsic activity worked out at 0.34 in assay [1] and 0.08 in assay [2]. Further, the Ki in assay [4] is 398 nM; in assay [6], 447 nM.
The like results for `CC(=O)NCCN(C)c1cccc(OCCCCOc2cccc(O)c2)c1` were, in that order, 0.27, 0.18, 603 nM and 186 nM.
Turning to `NC(=O)c1cccc(-c2cccc(OC(=O)NC3CCCCC3)c2)c1`, the outcome in the assay with Oryctolagus cuniculus [5] was inactive. Further, the result in the assay with Oryctolagus cuniculus [7] was Active.
As to `CC(=O)NCCN(C)c1cccc(OCCCCNC(=O)Oc2cccc(-c3ccccc3)c2)c1`, the Intrinsic activity in assay [1] was determined as 0.64; in assay [2], 0.39. This compound returned a half-inhibitory concentration (IC50) in assay [3] of 1.45 nM. Further, the Ki in assay [4] was 44.7 nM; in assay [6] it was 12.9 nM.
Take `CC(=O)NCCN(C)c1cccc(OCCCCCCNC(=O)Oc2cccc(-c3ccccc3)c2)c1`: the values for the Intrinsic activity in assay [1] and in assay [2] were 0.7 and 0.75, respectively. Further, the midpoint of inhibition in assay [3], the IC50, lay at 1.34 nM. For the same compound, the inhibition constant Ki in assay [4] was 33.1 nM; in assay [6], 21.4 nM.
On to `CC(=O)NCCc1c[nH]c2ccc(OCCCCCCNC(=O)Oc3cccc(-c4ccccc4)c3)cc12`, for which the outcome with Oryctolagus cuniculus [8] and in the assay on Oryctolagus cuniculus [5] was inactive. In addition, the Intrinsic activity was 0.73 in assay [1] and 1.02 in assay [2]. In assay [3], this compound yielded an IC50 of 2.38 nM. Also, the inhibition constant Ki in assay [4] was 4.57 nM; in assay [6], 6.03 nM. The result with Oryctolagus cuniculus [7] was Active.
In the case of `CC(=O)NCCN(C)c1cccc(OCCCCCCOc2cccc(O)c2)c1`, the figures for the Intrinsic activity in assay [1] and in assay [2] were 0.62 and 0.57, respectively. In addition, the Ki is 331 nM in assay [4] and 58.9 nM in assay [6].
For `CCC(=O)NCCN(C)c1cccc(OCCCCCCNC(=O)Oc2cccc(-c3ccccc3)c2)c1`, the Intrinsic activity in assay [1] turned out to be 0.77; in assay [2], 0.88. This compound also came in with an IC50 in assay [3] of 3.07 nM. Further, the Ki in assay [4] is 19.1 nM; in assay [6] it was 16.2 nM.
For the compound `CC(=O)NCCN(C)c1cccc(OCCCCCCOc2cccc(OC(=O)NC3CCCCC3)c2)c1`, the Intrinsic activity in assay [1] and in assay [2] was 0.71 throughout. In assay [3], this compound yielded an IC50 of 197 nM. Further, the Ki in assay [4] was 295 nM; in assay [6], 27.5 nM.
On to `CC(=O)NCCN(C)c1cccc(OCCCCOc2cccc(OC(=O)NC3CCCCC3)c2)c1`, for which the figures for the Intrinsic activity in assay [1] and in assay [2] were 0.07 and 0.05, respectively. This compound also came in with a half-inhibitory concentration (IC50) in assay [3] of 184 nM. In addition, the Ki in assay [4] is 53.7 nM; in assay [6] it was 34.7 nM.
Turning to `COc1ccc2[nH]cc(CCNC(C)=O)c2c1`, the result in the assay on Oryctolagus cuniculus [5] was inactive. Also, in the assay with Oryctolagus cuniculus [7], the outcome was Active.
`CC(=O)NCCN(C)c1cccc(OCCCCCCNC(=O)Oc2cccc(-c3cccc(O)c3)c2)c1`: the Intrinsic activity in assay [1] worked out at 0.89; in assay [2], 0.94. The compound also had a half-inhibitory concentration (IC50) in assay [3] of 0.36 nM. Also, the figures for the Ki in assay [4] and in assay [6] were 26.9 nM and 29.5 nM, respectively. In addition, the result in the assay with Oryctolagus cuniculus [5] was Active. Moreover, the result in the assay on Oryctolagus cuniculus [7] was inactive.
